Measured values: ChEMBL document CHEMBL1155551, “First synthesis and antiprotozoal activities of divinyl sulfone-modified carbohydrates” (Bioorg Med Chem Lett, 2010)

Test system: Entamoeba invadens
Assay: Antiprotozoal activity against Entamoeba invadens after 24 hrs by trypan blue assay
Assay type: functional, organism-based
Details: not given
How it was run: (§1)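 Trophozoites kept in TYIS-33 medium, E. histolytica at 37 °C and E. invadens at 25 °C. About 5 × 10⁵ cells/mL exposed to compounds (10 mM stocks in DMSO) for 24 h, with DMSO as negative and metronidazole as positive control. Cells washed in PBS; live cells counted by hemocytometer with trypan blue. IC50 fitted from at least three experiments, each in triplicate.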
With `C=CS(=O)(=O)C1=C[C@@H](OC)O[C@@H]1COCc1ccccc1` the IC50 was 30.1 µM. `Cc1ncc([N+](=O)[O-])n1CCO` [METRONIDAZOLE] gave an IC50 of 3 µM. Compound `C=CS(=O)(=O)C1=C[C@H](OC)O[C@@H]1COC(c1ccccc1)(c1ccccc1)c1ccccc1` has an IC50 of 17 µM. In the case of `C=CS(=O)(=O)C1=C[C@@H](OC)O[C@@H]1COC(c1ccccc1)(c1ccccc1)c1ccccc1`, the IC50 is reported as 25 µM. With `C=CS(=O)(=O)C1=C[C@H](OC)O[C@@H]1COCc1ccccc1` the IC50 was 9.3 µM.

Test system: MCF7
Assay: Cytotoxicity against human MCF7 after 36 hrs by MTT assay
Assay type: cell-based
Details: mcf7, 48 h, in the assay text read “48 hrs” for “36 hrs”
How it was run: (§2)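 MCF7 or AH927 cells seeded at 2 × 10³ per well under 5% CO2, 37 °C. After 36 h, compound added at concentrations ranging from 0 to 100, with untreated wells as control. Viability read by MTT after 48 h of treatment.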
In the case of `C=CS(=O)(=O)C1=C[C@H](OC)O[C@@H]1COCc1ccccc1`, the Activity is reported as “Non-toxic”.

Test system: not listed separately
Assay: Cytotoxicity against cat AH927 after 36 hrs by MTT assay
Details: Felis catus, 48 h, in the assay text read “48 hrs” for “36 hrs”
How it was run: as §2
For `C=CS(=O)(=O)C1=C[C@H](OC)O[C@@H]1COCc1ccccc1`, the Activity was “Non-toxic”.

Test system: Entamoeba histolytica
Assay: Antiprotozoal activity against Entamoeba histolytica after 24 hrs by trypan blue assay
Assay type: functional, organism-based
Details: not given
How it was run: as §1
For `C=CS(=O)(=O)C1=C[C@@H](OC)O[C@@H]1COCc1ccccc1`, the IC50 was 24.4 µM. `Cc1ncc([N+](=O)[O-])n1CCO` [METRONIDAZOLE] gave an IC50 of 2.5 µM. Work on `C=CS(=O)(=O)C1=C[C@H](OC)O[C@@H]1COC(c1ccccc1)(c1ccccc1)c1ccccc1` yielded an IC50 of 32.9 µM. `C=CS(=O)(=O)C1=C[C@@H](OC)O[C@@H]1COC(c1ccccc1)(c1ccccc1)c1ccccc1` gave an IC50 of 37.9 µM. For `C=CS(=O)(=O)C1=C[C@H](OC)O[C@@H]1COCc1ccccc1`, the IC50 was 19.5 µM.
